Results gathered from unrelated publications.
Read-out: cell growth or viability

| SMILES | cell line | technique | time | IC50 |
| --- | --- | --- | --- | --- |
| CC(C)c1ccccc1[C@@H]1CCCN1C1CC2(CCN(c3ccc(C(=O)NS(=O)(=O)c4ccc(NC[C@H]5CC[C@](C)(O)CC5)c([N+](=O)[O-])c4)c(Oc4cnc5[nH]ccc5c4)c3)CC2)C1 | SU-DHL-4 | ATP luminescence | 48 h | 2.7 nM |
| CCOc1nc(-c2cccc(O)c2)cc(-c2cc3ccccc3nc2N2CCOCC2)c1C#N | Caco-2 | MTT | 72 h | 141 nM |
| COc1cc2c3c(n(CCCNC(C)C)c(=O)c2cc1OC)-c1nc2c(cc1C3=O)OCO2 | TC-32 | MTS | 72 h | 55 nM |
| COc1nc(NCc2cn(-c3ccc(C(=O)Nc4ccc(C(F)(F)F)cc4)cc3)nn2)nc(OC)n1 | Caco-2 | MTT | 72 h | 171 nM |
| CCCOc1nc(-c2cccc(O)c2)cc(-c2cc3ccccc3nc2N2CCOCC2)c1C#N | Caco-2 | MTT | 72 h | 130 nM |
| COc1nc(NCc2cn(-c3ccc(NC(=O)c4ccccc4)cc3)nn2)nc(OC)n1 | Caco-2 | MTT | 72 h | 766 nM |
| C=CC(=O)N1CCN(c2nc(=O)n(-c3c(C)ccnc3C(C)C)c3nc(-c4c(O)cccc4F)c(F)cc23)[C@@H](C)C1 | UMUC3 | ATP luminescence |  | 48.8 nM |
| COc1cccc2c1C(=O)c1c(O)c3c(c(O)c1C2=O)C[C@@](O)(C(=O)CO)C[C@@H]3O[C@H]1C[C@H](N)[C@H](O)[C@H](C)O1 | NCI-H1650 | MTT | 72 h | 120 nM |
| C=C(F)C(=O)N1CCN(c2nc(OC[C@@H]3CCCN3C)nc3c2CCN(c2cccc4cccc(Cl)c24)C3)C[C@@H]1CC#N | UMUC3 | ATP luminescence |  | 294 nM |
| Nc1n[nH]c2nc(-c3cccc(O)c3)cc(-c3cc4ccccc4nc3N3CCOCC3)c12 | Caco-2 | MTT | 72 h | 625 nM |
| N[C@H]1CC[C@H](N[C@@H]2C[C@H]2c2ccccc2)CC1 | TC-32 | resazurin |  | 178000 nM |
| COc1nc(NCc2cn(-c3ccc(NC(=O)c4ccc([N+](=O)[O-])cc4)cc3)nn2)nc(OC)n1 | Caco-2 | MTT | 72 h | 658 nM |
| CCCOc1nc(-c2cccc(O)c2)cc(-c2cc3cc(OC)ccc3nc2N2CCOCC2)c1C#N | Caco-2 | MTT | 72 h | 42.2 nM |
| COc1nc(NCc2cn(-c3ccc(NC(=O)c4ccc(F)cc4)cc3)nn2)nc(OC)n1 | Caco-2 | MTT | 72 h | 550 nM |
| CCNCCCn1c2c(c3cc(OC)c(OC)cc3c1=O)C(=O)c1cc3c(nc1-2)OCO3 | TC-32 | MTS | 72 h | 53 nM |
| COc1nc(NCc2cn(-c3ccc(C(=O)Nc4ccc(C)cc4)cc3)nn2)nc(OC)n1 | Caco-2 | MTT | 72 h | 514 nM |
| COc1cc2c3c(n(CCCn4ccnc4)c(=O)c2cc1OC)-c1nc2c(cc1C3=O)OCO2 | TC-32 | MTS | 72 h | 127 nM |
